Test results: the array DNA melting data of Ke et al. (doi:10.1101/2024.01.08.574731)

What was measured:
[1] = folding enthalpy; higher = less favourable; fluorescence melt of hairpins on a sequencing array, two-state fit; details: sodium 0.088 M
Outline: (§1)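 Cy3 fluorescence of library hairpins on a sequenced MiSeq flow cell, with annealed Cy3 and quencher oligos, was imaged in 50 mM Na-HEPES pH 8.0, 25 mM NaCl in 2.5 °C steps up to 60 °C. Signals were normalised to pre-quench Cy3 and to control variants. Melting temperature and folding enthalpy came from bootstrapped two-state fits, inverse-variance combined over four replicates. Fitted temperatures were raised by 9.35 °C to match UV melts.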

[2] = melting temperature; fluorescence melt of hairpins on a sequencing array, two-state fit, raised by 9.35 °C to match UV melts; details: sodium 0.088 M
Outline: as §1

Row | Sequence | folding enthalpy [1] [kcal/mol] | Tm [2] [°C]
1 | CGTGGCCGGAAACGGACG (((..(((....)))))) | -10.8 | 44.2
2 | GATGTCCGAAAGGATATC (((.(((....))).))) | -35.6 | 52.3
3 | GAAATCCGAAAGGAATTC (((.(((....))).))) | -28.1 | 40.9
4 | GATCGTTTCCACGATC ((((((....)))))) | -40.5 | 54
5 | GAGGTCGGAAACGGCTTC ((.(.((....)).).)) | -20.5 | 36.1
6 | GTTAAGACGAAAGTCAAC (((..(((....)))))) | -11.8 | 30.1
7 | GATCTGAATCCAGATC ((((((....)))))) | -37.8 | 46
8 | GTGCCGGGAAACCGGCGC (.(((((....))))).) | -18.2 | 67.3
9 | GTTGGGGAAACCCAAC ((((((....)))))) | -36.8 | 60
10 | CGCGGAACACTCCGCG ((((((....)))))) | -34.8 | 63.3
11 | GCTCGGCGAAAGCGGCGC ((.(.((....)).).)) | -15.8 | 54
12 | GATCTTATGTAAGATC ((((((....)))))) | -36.6 | 45.2
13 | GATCACGGTGGTGATC ((((((....)))))) | -37.2 | 58.3
14 | GATCCAGCCTGGATC ((((((...)))))) | -34 | 52.2
15 | GGGAAGCGAAAGCTCCCC (((.(((....))).))) | -21.7 | 61.5
16 | GGATATGGAAACGTATCC (((((.(....).))))) | -35.5 | 43.4
17 | GAATGGGGAAACCCATTC (((((((....))))))) | -33.7 | 57.6
18 | GAATCCGAAAGGAAATTC ((((((....)))..))) | -15.5 | 29.1
19 | GTGTACGAAAGTATGCAC ((((((....)))..))) | -17.7 | 35.6

Row | Sequence | folding enthalpy [1] [kcal/mol] | Tm [2] [°C]
20 | GATGGAGCGAAAGCTATC (((..(((....)))))) | -10.5 | 30.2
21 | GATCAACAGATTGATC ((((((....)))))) | -30.1 | 40.4
22 | GCTTGCGGAAACGCAGGC ((.((((....)))).)) | -35.1 | 62.8
23 | GCTCACACGAAAGTGAGC (((..(((....)))))) | -32 | 60.5
24 | GCGCATACGAAAGTACGC (((..(((....)))))) | -22.7 | 44.9
25 | CGCGCGGAAACGCTTGCG ((((((....)))..))) | -21.5 | 49.4
26 | GTTAGGGGAAACCCCAAC (((.(((....))).))) | -19 | 37.4
27 | GATCAACGGTTGATC ((((((...)))))) | -40.3 | 44.7
28 | GATCCTCTGAGGATC ((((((...)))))) | -33 | 51.9
29 | GGACACGGAAACATGTCC (((((.(....).))))) | -33 | 44
30 | CGCTCGGAAACGAACGCG ((((((....)))..))) | -19.4 | 44.8
31 | GTACTGGGAAACTGGTAC ((((..(....)..)))) | -24.5 | 36.5
32 | GATCGTTGAGACGATC ((((((....)))))) | -39.4 | 58.1
33 | GTGCCGCCGAAAGGCCAC (((..(((....)))))) | -9.13 | 60
34 | GATCGCACCGGCGATC ((((((....)))))) | -33.7 | 68.3
35 | GCCCCAGGAAACTGGGAC (.(((((....))))).) | -15.6 | 46.1
36 | GATACAGGAAACTGCATC (((.(((....))).))) | -28.4 | 33.6
37 | GATCCGTGCTCGGATC ((((((....)))))) | -43.9 | 59.7
38 | GATCCTGGATAGGATC ((((((....)))))) | -39 | 57.5
